Screening data deposited in PubChem BioAssay by Broad Institute.
CAL PDZ FP-1: untagged CAL PDZ binding inhibitors, primary screen, biochemical, fluorescence polarization, HTS | 300,000 tested, 0.92% active | Golgi-associated PDZ and coiled-coil motif-containing protein (Homo sapiens), Q9HD26 | purified CAL PDZ, TMR-peptide fluorescence polarization, 1 h | inhibition, % at 24.9 µM;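 active = mean inhibition of at least 30% with at least half of replicates also reaching 30%; inconclusive = no clear call, values can overlap the other calls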
dFosB act: activators of delta FosB homodimer, primary screen, biochemical, fluorescence polarization, TAMRA-CDK5 oligo, single point; purified delta FosB; percent of positive-control signal above neutral wells; activation, % at 25 µM; 340,000 tested, 0.99% active; AID 493131, 2011;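 active = mean activation above about 17%, with every replicate also reaching it, limit read from the data, passing the limit was not always enough; inconclusive = only one of the two conditions met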
Target sequence (P13346 whole entry, looked up): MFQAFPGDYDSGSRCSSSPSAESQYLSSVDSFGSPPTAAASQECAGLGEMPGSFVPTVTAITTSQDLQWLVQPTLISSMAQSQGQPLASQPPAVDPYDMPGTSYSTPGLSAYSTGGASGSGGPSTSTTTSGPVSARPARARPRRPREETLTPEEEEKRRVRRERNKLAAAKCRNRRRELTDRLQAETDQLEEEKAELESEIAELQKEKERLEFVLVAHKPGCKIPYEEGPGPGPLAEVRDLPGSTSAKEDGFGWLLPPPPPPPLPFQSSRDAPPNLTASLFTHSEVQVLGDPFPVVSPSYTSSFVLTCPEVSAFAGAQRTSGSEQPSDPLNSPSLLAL
Dyrk1A ADPGlo: rat Dyrk1A kinase inhibitors, primary screen, biochemical, single point, plate reader; Dual specificity tyrosine-phosphorylation-regulated kinase 1A (Rattus norvegicus), Q63470; ADP-Glo luminescence, NFATc1 peptide; inhibition, % at 12.5 µM; 310,000 tested, 0.43% active; in the data active = inhibition above about 50%
CDK5 inh: inhibitors of human CDK5/p35 kinase, primary screen, biochemical, single concentration. Cyclin-dependent kinase 5 (Homo sapiens) + Cyclin-dependent kinase 5 activator 1 (Homo …. inhibition, % at 10 µM. 330,000 tested, 0.01% active. Recombinant CDK5/p35, ADP-Glo luminescence, 60 min;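 active = highest replicate inhibition of at least 50% and at least 75% of replicates reaching 50%; inconclusive = only one of the two criteria met; inactive = both criteria failed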
CAL PDZ FP-2: CAL PDZ peptide-binding inhibitors, primary screen, biochemical, fluorescence polarization, Cer-tagged CAL PDZ, HTS. purified CAL PDZ, TMR-peptide fluorescence polarization, 1 h. inhibition, % at 20 µM. 330,000 tested, 0.02% active. AID 504414, 2011;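 active = highest replicate inhibition of at least 40%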
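System: tagged CAL PDZ domain. Schedule: 1 h room-temperature incubation prior to read. Signal: fluorescence polarization (mP). Measure: percent inhibition from loss of millipolarization.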
Rtt109 HAT inh: inhibitors of C. albicans Rtt109/Vps75 HAT, primary screen, biochemical, ThioGlo CoA-SH fluorescence, plate reader | inhibition, % at 34.9 µM | Histone acetyltransferase RTT109 (Candida albicans (strain SC5314 / ATCC MYA-2876)), … | purified Rtt109/Vps75, 4 h | AID 540336, 2011 | 330,000 tested, 0.16% active;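 active = inhibition of at least 50% in every replicate; inconclusive = best replicate reaches 50% inhibition but some replicates fall short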
Target sequence (Q5AAJ8 whole entry, looked up): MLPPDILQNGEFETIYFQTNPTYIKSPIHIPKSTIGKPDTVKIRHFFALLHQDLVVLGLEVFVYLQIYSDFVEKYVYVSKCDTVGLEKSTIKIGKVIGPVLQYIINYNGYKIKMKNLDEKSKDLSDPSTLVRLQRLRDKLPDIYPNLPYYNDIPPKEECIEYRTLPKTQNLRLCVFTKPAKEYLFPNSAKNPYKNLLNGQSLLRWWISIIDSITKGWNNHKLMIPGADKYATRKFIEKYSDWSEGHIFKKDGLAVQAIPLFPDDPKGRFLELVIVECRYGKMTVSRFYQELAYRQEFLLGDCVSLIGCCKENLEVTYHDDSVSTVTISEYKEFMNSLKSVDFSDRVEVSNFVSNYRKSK
ADP-Glo artifact: ADP-Glo luciferase interference without Dyrk1A, dose response, artefact control for Dyrk1A inhibitor project, biochemical, luminescence, cherry-pick, set 02; shares compounds with Dyrk1A ADPGlo; ADP-Glo luciferase artifact assay, no Dyrk1A; AC50, µM (highest dose often 12 µM); 1,300 tested, under 10 active;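 active = fitted half-maximal dose AC50 no more than ten times the top valid tested dose, with luminescence dropping as dose rises; inconclusive = poor fit, or flat fit with 30 to 70% inhibition; inactive = the rest, signal increases included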
Of the large screens only hits and unclear results are named; the others gave an inactive call (follow-up assays come after a bar, where shown). A selection: hits, their analogues and other compounds. The true share with any hit is near 2.2%.

O=C(NNC(=O)c1ccccc1Br)c1ccccc1Cl	none (no result: CAL PDZ FP-1)
CN(C)CCNC(=O)c1cc2c(=O)n(C)c3ccccc3c2n1C	Dyrk1A ADPGlo 53 | ADP-Glo artifact inactive
CC(=O)c1cccc(NC(=O)Nc2cccs2)c1	Dyrk1A ADPGlo 53.1 (no result: CAL PDZ FP-2) | ADP-Glo artifact inactive
CCC(=O)N1c2ccc(S(=O)(=O)NCCc3ccc(OC)c(OC)c3)cc2CC1C (stereo not given)	none
COc1cccc(Nc2nc(-c3ccc(O)cc3)cs2)c1	Dyrk1A ADPGlo 54 (no result: CAL PDZ FP-2) | ADP-Glo artifact inactive
S=C(c1ccc(N2CCCC2)c(Br)c1)N1CCCCC1	none
COc1ccccc1NC(=O)Nc1nc(CC(=O)N2CCN(c3ccccc3OC)CC2)cs1	none
O=C(O)c1cc2ccccc2c2cc(Br)ccc12	Dyrk1A ADPGlo 69.0 | ADP-Glo artifact inactive
CCCOc1ccc(C2c3c(oc4cc(C)c(C)cc4c3=O)C(=O)N2CCCN(C)C)cc1OCC (stereo not given)	none
CCOc1ccc(C(C)C)cc1S(=O)(=O)N1CCN(C(=O)c2ccco2)CC1	none (no result: Dyrk1A ADPGlo)
O=C(COc1ccc(NC(=O)c2ccccc2)cc1)c1ccccc1	none
COc1ccc2c(C#N)c3ccccn3c2c1	Dyrk1A ADPGlo 72.2 (no result: Rtt109 HAT inh) | ADP-Glo artifact inactive
O=c1cc[nH]c2ccc(Cl)cc12	Dyrk1A ADPGlo 50.4 | ADP-Glo artifact inactive
CCOC(=O)C[C@H]1c2cc(C(F)(F)F)ccc2S(=O)(=O)N1C(C)C	Dyrk1A ADPGlo 53.5 | ADP-Glo artifact inactive
O=C(Nc1ccccc1Cl)c1csc(-c2cccnc2)n1	Dyrk1A ADPGlo 74.9 (no result: CAL PDZ FP-1) | ADP-Glo artifact inactive
CCOc1ccc(CO[C@@H]2O[C@H](CO)[C@@H](O)[C@H](O)[C@H]2NC(C)=O)cc1OC	none (no result: CAL PDZ FP-2)
COc1ccc(NC(=O)c2nn(C)c3c2CS(=O)(=O)c2ccccc2-3)cc1	none
O=C(Nc1nc2ccccc2s1)c1ccc(OCC2CCCO2)cc1 (stereo not given)	Dyrk1A ADPGlo 57.2 | ADP-Glo artifact inactive
O=C1C(Nc2ccc(O)cc2)=C/C(=N/S(=O)(=O)c2cccs2)c2ccccc21	Dyrk1A ADPGlo 70.2 (no result: CAL PDZ FP-1) | ADP-Glo artifact inactive
CCCCCCCCCCCCN1[C@@H](CC(=O)OC)c2cc(C(F)(F)F)ccc2S1(=O)=O	Dyrk1A ADPGlo 53.3 | ADP-Glo artifact inactive
COc1cc(-c2cn(S(=O)(=O)c3cccc4nsnc34)nc2N)cc(OC)c1OC	Dyrk1A ADPGlo 82.5 (no result: CAL PDZ FP-1) | ADP-Glo artifact inactive
O=C(NCc1cccc(F)c1)C1CCC(=O)N(CCCN2CCOCC2)C1 (stereo not given)	none
COc1ccccc1Oc1ccc(-c2cnc3ccccc3n2)cc1[N+](=O)[O-]	none
CCCCNC(=S)Nc1ccc2cn[nH]c2c1	Dyrk1A ADPGlo 80.7 | ADP-Glo artifact inactive
COc1ccc(-n2nc(C)cc2Nc2ccccc2C(=O)O)cc1	Dyrk1A ADPGlo 66 | ADP-Glo artifact inactive
COCc1nnc(NS(=O)(=O)c2ccc(C)cc2)s1	none
COC(=O)C1CCN(CC(=O)NC(=O)NC2CCCCC2)CC1	none (no result: CAL PDZ FP-1)
Cc1c(Cl)c([N+](=O)[O-])nn1CC(=O)Nc1ccc2c(c1)OCO2	none
Cc1cccc(NC2=C/C(=N/S(=O)(=O)c3cccs3)c3ccccc3C2=O)c1	none
O=C1NC(=S)S/C1=C/c1ccc(OC(=O)c2ccco2)cc1	Dyrk1A ADPGlo 70.8 | ADP-Glo artifact inactive
Nc1nc(Nc2cccc(F)c2)nc2ccccc12	Dyrk1A ADPGlo 74.4 | ADP-Glo artifact inactive
Cc1nn2c(NCCCN(C)C)c3c(nc2c1-c1ccccc1)CCC3	none (no result: CAL PDZ FP-2)
COc1cc(NC(=O)COc2ccc(Cl)cc2)ccc1-c1cc2ccccc2oc1=O	none
Nc1ncnc(N)c1N=Nc1ccccc1	Dyrk1A ADPGlo 54 (no result: CAL PDZ FP-1) | ADP-Glo artifact inactive
Cc1cc(N2CCC(C)CC2)nc2cccc(O)c12	Dyrk1A ADPGlo 51 (no result: CAL PDZ FP-1) | ADP-Glo artifact inactive
CNC(=S)N/N=C/c1ccc(-c2cccc(C(=O)O)c2)o1	Dyrk1A ADPGlo 62.1 | ADP-Glo artifact inactive
C=CCOc1ccc(/C=C2\SC(=Nc3cccnc3)NC2=O)cc1	Dyrk1A ADPGlo 60.6 (no result: CAL PDZ FP-1) | ADP-Glo artifact inactive
COc1ccc(NC(=O)Cc2nnc(SCC(=O)c3ccccc3)n2C)cc1	none
Cc1cc(C)cc(NC2=CC(=O)CC(c3ccco3)C2)c1 (stereo not given)	none (no result: CAL PDZ FP-1)
Nc1ccc(-c2ccc(C(=O)O)s2)cn1	Dyrk1A ADPGlo 71 | ADP-Glo artifact inactive
COc1ccc(N2CCN(c3cc(C)c4ccc(O)cc4n3)CC2)cc1	none (no result: CAL PDZ FP-1)
CSc1nnc(-c2cc3c(-c4ccccc4)nn(C)c3s2)n1C	Dyrk1A ADPGlo 52.0 | ADP-Glo artifact inactive
Cc1nc2nc(C)c(NS(=O)(=O)c3ccc(CC(C)C)cc3)c(=O)n2[nH]1	none
CC(C)=CCc1c(O)ccc2c1OC(c1ccc(O)c(O)c1)CC2=O (stereo not given)	Dyrk1A ADPGlo 64.5 | ADP-Glo artifact inactive
COc1cc(/C=C2\SC(N3CCC(C)CC3)=NC2=O)ccc1O	Dyrk1A ADPGlo 76.8 | ADP-Glo artifact inactive
Cc1cc(C)c(S(=O)(=O)/N=C2\C=C(Nc3ccc(C(=O)O)cc3)C(=O)c3ccccc32)c(C)c1	Dyrk1A ADPGlo 69.1 | ADP-Glo artifact inactive
CC(C)NC(=O)Nc1ccc2c(c1)C(=O)N([C@H](C)CO)C[C@H](C)[C@@H](CN(C)S(=O)(=O)c1cn(C)cn1)O2	none (no result: Dyrk1A ADPGlo)
O=C1OCC/C1=C\c1ccc(O)cc1	Dyrk1A ADPGlo 91.6 | ADP-Glo artifact inactive
COc1ccc2c(Cl)c(C(=O)N/N=C/c3cccnc3)sc2c1	Dyrk1A ADPGlo 64 | ADP-Glo artifact inactive
Cc1ccc(NC2CCCN(C(=O)c3ccc4nccnc4c3)C2)cc1C (stereo not given)	none
CCN(CC)CCCNC(=O)c1cc2c(=O)n(C)c3ccccc3c2n1C	Dyrk1A ADPGlo 57 (no result: CAL PDZ FP-1) | ADP-Glo artifact inactive
Cc1cc(Cl)ccc1NC(=S)NCc1ccc(F)cc1	none
O=C(O)c1[nH]c2ccc([N+](=O)[O-])cc2c1-c1ccccc1	Dyrk1A ADPGlo 52.5, Rtt109 HAT inh inconclusive | ADP-Glo artifact inactive
COc1cc(NC(=O)Cn2nc(C(F)(F)F)c3c2CCCC3)cc(OC)c1OC	none
CC(=O)Nc1ccc(NC(=O)C2CCN(C(=O)c3ccc([N+](=O)[O-])cc3)CC2)cc1	none
